Measurements from different studies.
Lines come from different studies, so protocols differ.
Organism: Trypanosoma brucei
Observed: parasite growth

Structure (SMILES) | test | test system | setting | EC50 [nM]
O=C(N/N=C/c1ccc([N+](=O)[O-])o1)c1cn(Cc2ccccc2)c2ccc(Oc3ccccc3)cc2c1=O | resazurin |  | 72 h | 320
O=c1c(O[C@@H]2O[C@H](CO)[C@H](O)[C@H](O)[C@H]2O)c(-c2ccc(O)c(O)c2)oc2cc(O)cc(O)c12 | resazurin |  | 48 h | 50000
Cc1cc(C)c(C#N)c(SCC(=O)c2cccc(N)c2)n1 | resazurin | RHODESIENSE |  | 41400
CC(=O)O[C@H]1C(=O)[C@@]2(C)[C@H]([C@H](OC(=O)c3ccccc3)[C@]3(O)C[C@H](OC(=O)[C@H](O)[C@@H](NC(=O)c4ccccc4)c4ccccc4)C(C)=C1C3(C)C)[C@]1(OC(C)=O)CO[C@@H]1C[C@@H]2O |  |  |  | 7.6
COc1ccc(C(=O)CSc2nc(C)cc(C)c2C#N)cc1 | resazurin |  |  | > 64000
Cc1ccc(C(=O)Nc2ccc(S(=O)(=O)O)c3cc(S(=O)(=O)O)cc(S(=O)(=O)O)c23)cc1NC(=O)c1cccc(NC(=O)Nc2cccc(C(=O)Nc3cc(C(=O)Nc4ccc(S(=O)(=O)O)c5cc(S(=O)(=O)O)cc(S(=O)(=O)O)c45)ccc3C)c2)c1 |  | RHODESIENSE |  | 50
COc1cccc(C(=O)C[S+]([O-])c2nc(C)cc(C)c2C#N)c1 (centres unmarked) | resazurin |  |  | 25400
N=C(N)c1ccc(OCCCCCOc2ccc(C(=N)N)cc2)cc1 | SYBR Green | GAMBIENSE |  | 9
C[C@@H]1C/C=C/C=C/C=C/C=C/[C@H](O[C@@H]2O[C@H](C)[C@@H](O)[C@H](N)[C@@H]2O)C[C@@H]2O[C@](O)(C[C@@H](O)C[C@H]3O[C@@H]3/C=C/C(=O)O1)C[C@H](O)[C@H]2C(=O)O | resazurin |  | 48 h | 12000
CCCCCC(=O)NC(Cc1c[nH]c2ccccc12)C(=O)NC(Cc1c[nH]c2ccccc12)C(=O)NC(CC(C)C)C(=O)C1(C)CO1 (centres unmarked) | SYBR Green |  | 72 h | < 500
Cc1ccc(Cn2cc(C(=O)N/N=C/c3ccc([N+](=O)[O-])o3)c(=O)c3cc(Cl)ccc32)cc1 | resazurin |  | 72 h | 420
